# Experimental data as given in ChEMBL document CHEMBL1151903, “Unique behavior of 2,6-bis(bromomethyl)naphthalene as a highly active organic DNA crosslinking molecule” (Bioorg Med Chem, 2009).
# pIC50: −log10 of the molar value. Active and inactive are the calls of the source. The calls are words filed in the database; no cut-off is given here.
# Experiments:
# [1] = Stability in aqueous solution assessed as half life; type: physicochemical
# Outline: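 Compound at final 10 µM in 0.01 M sodium phosphate buffer pH 7.4/MeCN (4:1). Decomposition followed by reversed-phase RP-18 HPLC with UV detection, eluting with MeCN–H2O or MeOH–H2O; half-life taken from the decomposition rate.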
# Nucleic Acid [2] = test: Induction of […] DNA interstrand crosslinking activity at 10 uM after 6 hrs by agarose gel electrophoresis; type: nucleic-acid assay
# Outline: (§1)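 Linearized pBluescript plasmid DNA (460 ng) exposed to compound in DMSO at 37 °C for 6 h. DNA recovered by EtOH precipitation and lyophilized, then taken up in 1 mM EDTA in 30% aqueous DMSO. Heat-denatured at 95 °C for 5 min and ice-quenched. Run on 1% agarose gel and stained with ethidium bromide.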
# Nucleic Acid [3] = test: Induction of […] DNA interstrand crosslinking activity at 1 uM after 6 hrs by agarose gel electrophoresis; type: nucleic-acid assay; outline: as §1
# [4] = test system: Salmonella enterica subsp. enterica; test: Mutagenic activity in Salmonella typhimurium TA92 assessed as crosslinking-associated increase in number of revertants after 2 days by Ames test; type: toxicity, organism-based; conditions: salmonella enterica subsp. enterica serovar typhimurium, 48 h
# Outline: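 TA92 grown 15.5 h at 37 °C in nutrient broth/NaCl. Culture (0.1 mL) mixed with DMSO-diluted compound (50 µL) in 0.1 M sodium phosphate pH 7.4 and preincubated 20 min at 37 °C. Mixed into 0.6% soft agar and overlaid on minimal agar. Revertant colonies counted manually after 2 days at 37 °C; mean of six plates.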
# [5] = test system: Salmonella enterica subsp. enterica; test: Mutagenic activity in Salmonella typhimurium TA100 assessed as crosslinking-associated increase in number of revertants after 2 days by Ames test; type: toxicity, organism-based; conditions: salmonella enterica subsp. enterica serovar typhimurium, 48 h
# Nucleic Acid [6] = test: Induction of […] DNA interstrand crosslinking activity at > 100 uM after 6 hrs by agarose gel electrophoresis; type: nucleic-acid assay; outline: as §1
# CCRF-HSB-2 = test: Antiproliferative activity against human CCRF-HSB2 cells after 24 hrs by trypan blue exclusion assay; type: functional, cell-based; conditions: CCRF-HSB-2, 24 h
# Outline: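 CCRF-HSB-2 cells in RPMI1640 with 10% fetal calf serum, 37 °C, 5% CO2, seeded at 3 × 10^5 cell/mL in 3 mL per well. Pre-incubated 24 h, then given compound as DMSO solution (3 µL per well) for 24 h. Trypan blue-excluding cells counted.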
Compound,half-life [1],Activity [4],Activity [5],other results
BrCc1ccc(CBr)c2ncccc12,10.5 h,,,
ClCc1ccc(CCl)c2ccccc12,5.5 h,,,
ClCc1ccc2cc(CCl)ccc2c1,0.95 h,,,
BrCc1ccc(CBr)c2ccccc12,0.567 h,Active,Active,Activity (Nucleic Acid [2]): Active; Activity (Nucleic Acid [3]): Active
BrCc1ccc2cc(CBr)ccc2c1,< 0.167 h,Active,Active,Activity (Nucleic Acid [6]): inactive; pIC50 (CCRF-HSB-2): 5.40
BrCc1ccc2nc(CBr)ccc2c1,12.8 h,,,
